In ChEMBL document CHEMBL4184148 (Bioorg Med Chem Lett, 2017):

Tests used:
[1] = target: Dual specificity mitogen-activated protein kinase kinase 2 (Homo sapiens) (UniProt P36507); assay: Binding affinity to wild-type human full length MEK2 (M1 to V400 residues) expressed in HEK293 cells at 1 uM by Kinomescan method relative to control; type: cell-based
Procedure, shortened: (§1)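 Run as one kinome-wide competition binding panel with each compound at a single fixed concentration. Results were plotted as a kinome-wide selectivity map.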

[2] = target: Misshapen-like kinase 1 (Homo sapiens) (UniProt Q8N4C8); assay: Binding affinity to wild-type human partial length MINK (M1 to K312 residues) expressed in HEK293 cells at 1 uM by Kinomescan method relative to control; type: cell-based
[3] = target: Tyrosine-protein kinase Srms (Homo sapiens) (UniProt Q9H3Y6); assay: Binding affinity to wild-type human partial length SRMS (L208 to P488 residues) expressed in HEK293 cells at 1 uM by Kinomescan method relative to control; type: cell-based
[4] = target: Serine/threonine-protein kinase LATS2 (Homo sapiens) (UniProt Q9NRM7); assay: Binding affinity to wild-type human partial length LATS2 (Q641 to V1088 residues) expressed in HEK293 cells at 1 uM by Kinomescan method relative to control; type: cell-based
[5] = test system: Phosphatidylinositol 4,5-bisphosphate 3-kinase catalytic subunit alpha isoform (Homo sapiens), P42336 [M1043I]; assay: Binding affinity to human partial length PIK3CA M1043I mutant (R108 to N1068 residues) expressed in HEK293 cells at 1 uM by Kinomescan method relative to control; type: cell-based
[6] = target: Serine/threonine-protein kinase SBK1 (Homo sapiens) (UniProt Q52WX2); assay: Binding affinity to wild-type human partial length SBK1 (P23 to P348 residues) expressed in HEK293 cells at 1 uM by Kinomescan method relative to control; type: cell-based
[7] = target: Insulin receptor (Homo sapiens) (UniProt P06213); assay: Binding affinity to wild-type human partial length INSR (P997 to E1318 residues) expressed in HEK293 cells at 1 uM by Kinomescan method relative to control; type: cell-based
[8] = target: Tyrosine-protein kinase ITK/TSK (Homo sapiens) (UniProt Q08881); assay: Binding affinity to wild-type human partial length ITK (R335 to L620 residues) expressed in Escherichia coli BL21 at 1 uM by Kinomescan method relative to control
[9] = target: Homeodomain-interacting protein kinase 1 (Homo sapiens) (UniProt Q86Z02); assay: Binding affinity to wild-type human partial length HIPK1 (M146 to I555 residues) expressed in HEK293 cells at 1 uM by Kinomescan method relative to control; type: cell-based
[10] = target: BMP-2-inducible protein kinase (Homo sapiens) (UniProt Q9NSY1); assay: Binding affinity to wild-type human partial length BIKE (S34 to N329 residues) expressed in Escherichia coli BL21 at 1 uM by Kinomescan method relative to control
[11] = target: Serine/threonine-protein kinase PLK2 (Homo sapiens) (UniProt Q9NYY3); assay: Binding affinity to wild-type human partial length PLK2 (H58 to F354 residues) expressed in HEK293 cells at 1 uM by Kinomescan method relative to control; type: cell-based
[12] = target: Aurora kinase C (Homo sapiens) (UniProt Q9UQB9); assay: Binding affinity to wild-type human full length AURKC (M1 to S275 residues) expressed in Escherichia coli BL21 at 1 uM by Kinomescan method relative to control
[13] = target: Calcium/calmodulin-dependent protein kinase kinase 2 (Homo sapiens) (UniProt Q96RR4); assay: Binding affinity to wild-type human partial length CAMKK2 (D65 to V471 residues) expressed in Escherichia coli BL21 at 1 uM by Kinomescan method relative to control
[14] = target: Serine/threonine-protein kinase PAK 6 (Homo sapiens) (UniProt Q9NQU5); assay: Binding affinity to wild-type human partial length PAK6 (N298 to C681 residues) expressed in Escherichia coli BL21 at 1 uM by Kinomescan method relative to control
[15] = target: Dual specificity tyrosine-phosphorylation-regulated kinase 1A (Homo sapiens) (UniProt Q13627); assay: Binding affinity to wild-type human partial length DYRK1A (H129 to S509 residues) expressed in HEK293 cells at 1 uM by Kinomescan method relative to control; type: cell-based
[16] = target: Serine/threonine-protein kinase 36 (Homo sapiens) (UniProt Q9NRP7); assay: Binding affinity to wild-type human partial length STK36 (M1 to T271 residues) expressed in Escherichia coli BL21 at 1 uM by Kinomescan method relative to control
[17] = target: Serine/threonine-protein kinase 38 (Homo sapiens) (UniProt Q15208); assay: Binding affinity to wild-type human partial length NDR1 (N33 to E449 residues) expressed in HEK293 cells at 1 uM by Kinomescan method relative to control; type: cell-based
[18] = target: Beta-adrenergic receptor kinase 1 (Homo sapiens) (UniProt P25098); assay: Binding affinity to wild-type human full length GRK2 (M1 to L689 residues) expressed in HEK293 cells at 1 uM by Kinomescan method relative to control; type: cell-based; procedure, shortened: as §1
[19] = target: Phosphorylase b kinase gamma catalytic chain, liver/testis isoform (Homo sapiens) (UniProt P15735); assay: Binding affinity to wild-type human partial length PHKG2 (M1 to W300 residues) expressed in Escherichia coli BL21 at 1 uM by Kinomescan method relative to control
[20] = target: RAC-alpha serine/threonine-protein kinase (Homo sapiens) (UniProt P31749); assay: Binding affinity to wild-type human partial length AKT1 expressed in Escherichia coli BL21 at 1 uM by Kinomescan method relative to control
Procedure, shortened: (§2)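 Kinome-wide competition binding panel run by an outside provider, with each compound tested at a single concentration. Activity is read against the kinase panel.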

[21] = target: Tyrosine-protein kinase ABL2 (Homo sapiens) (UniProt P42684); assay: Binding affinity to wild-type human ABL2 (A248 to G542 residues) expressed in Escherichia coli BL21 at 1 uM by Kinomescan method relative to control
[22] = target: Cyclin-dependent kinase 17 (Homo sapiens) (UniProt Q00537); assay: Binding affinity to wild-type human full length PCTK2 (M1 to F523 residues) expressed in Escherichia coli BL21 at 1 uM by Kinomescan method relative to control; procedure, shortened: as §2
[23] = target: NUAK family SNF1-like kinase 1 (Homo sapiens) (UniProt O60285); assay: Binding affinity to wild-type human partial length ARK5 (E25 to I332 residues) expressed in Escherichia coli BL21 at 1 uM by Kinomescan method relative to control; procedure, shortened: as §2
[24] = test system: Epidermal growth factor receptor (Homo sapiens), P00533 [L858R,T790M]; assay: Binding affinity to human partial length EGFR L858R/T790M double mutant (R669 to V1011 residues) expressed in HEK293 cells at 1 uM by Kinomescan method relative to control; type: cell-based
[25] = target: Cyclin-dependent kinase-like 5 (Homo sapiens) (UniProt O76039); assay: Binding affinity to wild-type human partial length CDKL5 (M1 to S337 residues) expressed in HEK293 cells at 1 uM by Kinomescan method relative to control; type: cell-based

Sequence of Tyrosine-protein kinase Srms (Homo sapiens) (Q9H3Y6 whole entry, the tested form may be a part): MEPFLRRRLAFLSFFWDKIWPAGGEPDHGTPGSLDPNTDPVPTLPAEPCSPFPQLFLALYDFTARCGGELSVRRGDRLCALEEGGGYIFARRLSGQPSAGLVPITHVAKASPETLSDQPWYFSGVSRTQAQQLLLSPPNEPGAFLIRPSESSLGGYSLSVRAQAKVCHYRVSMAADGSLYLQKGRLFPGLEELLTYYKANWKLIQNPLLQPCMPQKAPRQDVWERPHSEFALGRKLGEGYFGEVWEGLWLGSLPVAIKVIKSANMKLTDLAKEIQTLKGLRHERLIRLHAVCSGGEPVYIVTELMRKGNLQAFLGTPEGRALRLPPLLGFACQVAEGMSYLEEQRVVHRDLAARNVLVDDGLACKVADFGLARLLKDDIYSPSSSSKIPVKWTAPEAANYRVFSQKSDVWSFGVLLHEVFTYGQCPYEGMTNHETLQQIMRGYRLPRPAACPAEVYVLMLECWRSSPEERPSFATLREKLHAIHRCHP
Sequence of Insulin receptor (Homo sapiens) (P06213 28-758 limits assumed): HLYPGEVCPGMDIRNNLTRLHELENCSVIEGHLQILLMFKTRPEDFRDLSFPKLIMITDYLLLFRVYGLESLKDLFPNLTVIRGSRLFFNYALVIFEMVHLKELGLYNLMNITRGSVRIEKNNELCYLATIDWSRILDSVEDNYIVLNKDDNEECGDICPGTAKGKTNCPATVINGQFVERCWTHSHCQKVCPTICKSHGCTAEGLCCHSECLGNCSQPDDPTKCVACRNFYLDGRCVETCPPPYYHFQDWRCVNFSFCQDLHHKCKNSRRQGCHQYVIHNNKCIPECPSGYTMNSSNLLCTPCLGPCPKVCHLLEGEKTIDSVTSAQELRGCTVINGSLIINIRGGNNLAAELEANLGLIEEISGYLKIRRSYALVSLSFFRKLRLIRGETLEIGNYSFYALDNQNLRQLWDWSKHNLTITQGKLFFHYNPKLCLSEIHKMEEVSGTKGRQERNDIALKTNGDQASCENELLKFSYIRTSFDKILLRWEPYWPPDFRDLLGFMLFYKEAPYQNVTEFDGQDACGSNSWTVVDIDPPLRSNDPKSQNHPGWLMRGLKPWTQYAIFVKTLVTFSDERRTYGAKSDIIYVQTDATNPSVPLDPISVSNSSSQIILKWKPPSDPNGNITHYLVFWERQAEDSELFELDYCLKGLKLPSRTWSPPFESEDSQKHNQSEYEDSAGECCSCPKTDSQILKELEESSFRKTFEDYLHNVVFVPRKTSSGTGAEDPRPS
Sequence of Insulin receptor (Homo sapiens) (P06213 763-1382 limits assumed): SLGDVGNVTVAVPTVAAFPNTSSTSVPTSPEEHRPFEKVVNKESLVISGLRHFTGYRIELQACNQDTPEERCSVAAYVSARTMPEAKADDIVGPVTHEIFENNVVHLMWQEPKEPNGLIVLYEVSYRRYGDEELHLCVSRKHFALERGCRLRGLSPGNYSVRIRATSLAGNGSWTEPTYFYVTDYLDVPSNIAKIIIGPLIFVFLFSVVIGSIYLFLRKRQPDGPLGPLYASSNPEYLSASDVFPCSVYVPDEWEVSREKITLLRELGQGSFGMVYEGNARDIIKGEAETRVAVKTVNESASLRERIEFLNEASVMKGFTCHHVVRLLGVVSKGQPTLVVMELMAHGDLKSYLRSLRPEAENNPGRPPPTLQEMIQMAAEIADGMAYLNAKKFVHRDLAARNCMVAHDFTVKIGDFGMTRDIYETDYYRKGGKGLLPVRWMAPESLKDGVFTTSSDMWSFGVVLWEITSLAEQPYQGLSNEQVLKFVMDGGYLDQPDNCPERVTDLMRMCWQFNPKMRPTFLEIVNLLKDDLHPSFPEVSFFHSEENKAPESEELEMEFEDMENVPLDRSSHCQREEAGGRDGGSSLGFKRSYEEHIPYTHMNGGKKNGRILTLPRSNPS
Sequence of Misshapen-like kinase 1 (Homo sapiens) (Q8N4C8 whole entry, looked up, the tested form may be a part): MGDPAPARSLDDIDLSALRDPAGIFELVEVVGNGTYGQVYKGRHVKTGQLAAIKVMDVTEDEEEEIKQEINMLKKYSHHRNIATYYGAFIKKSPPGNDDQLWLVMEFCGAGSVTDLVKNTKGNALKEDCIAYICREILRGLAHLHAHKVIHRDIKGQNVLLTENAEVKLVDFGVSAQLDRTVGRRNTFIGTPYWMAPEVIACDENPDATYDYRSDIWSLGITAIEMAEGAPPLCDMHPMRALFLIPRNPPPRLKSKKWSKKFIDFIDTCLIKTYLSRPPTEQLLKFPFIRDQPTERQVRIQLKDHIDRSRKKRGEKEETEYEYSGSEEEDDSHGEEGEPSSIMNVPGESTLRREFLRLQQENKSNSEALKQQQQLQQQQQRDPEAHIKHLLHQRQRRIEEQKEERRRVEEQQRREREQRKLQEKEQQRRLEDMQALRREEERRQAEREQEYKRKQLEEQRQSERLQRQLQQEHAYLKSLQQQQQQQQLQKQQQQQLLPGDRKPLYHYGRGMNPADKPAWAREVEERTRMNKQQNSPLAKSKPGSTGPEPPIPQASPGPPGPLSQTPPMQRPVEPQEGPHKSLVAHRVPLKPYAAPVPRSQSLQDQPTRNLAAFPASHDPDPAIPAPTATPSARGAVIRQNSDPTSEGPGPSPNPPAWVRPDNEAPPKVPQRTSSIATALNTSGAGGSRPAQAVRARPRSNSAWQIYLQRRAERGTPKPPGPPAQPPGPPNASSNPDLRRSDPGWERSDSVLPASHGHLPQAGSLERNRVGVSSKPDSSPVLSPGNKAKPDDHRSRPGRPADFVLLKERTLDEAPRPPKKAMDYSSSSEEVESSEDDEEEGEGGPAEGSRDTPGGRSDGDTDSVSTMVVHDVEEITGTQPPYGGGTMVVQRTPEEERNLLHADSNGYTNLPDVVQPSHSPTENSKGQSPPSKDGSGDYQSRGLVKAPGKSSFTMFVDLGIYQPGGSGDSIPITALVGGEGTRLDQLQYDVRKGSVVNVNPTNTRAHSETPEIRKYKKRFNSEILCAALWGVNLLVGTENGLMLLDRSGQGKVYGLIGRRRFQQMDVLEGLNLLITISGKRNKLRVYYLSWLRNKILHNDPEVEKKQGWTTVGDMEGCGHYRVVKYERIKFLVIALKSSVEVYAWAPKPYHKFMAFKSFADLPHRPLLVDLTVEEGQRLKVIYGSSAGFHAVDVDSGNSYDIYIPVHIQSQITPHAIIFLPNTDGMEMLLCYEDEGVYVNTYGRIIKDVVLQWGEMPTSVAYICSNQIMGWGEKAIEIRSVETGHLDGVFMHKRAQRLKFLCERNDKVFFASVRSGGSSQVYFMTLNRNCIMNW
Sequence of Serine/threonine-protein kinase LATS2 (Homo sapiens) (Q9NRM7 whole entry, the tested form may be a part, canonical isoform): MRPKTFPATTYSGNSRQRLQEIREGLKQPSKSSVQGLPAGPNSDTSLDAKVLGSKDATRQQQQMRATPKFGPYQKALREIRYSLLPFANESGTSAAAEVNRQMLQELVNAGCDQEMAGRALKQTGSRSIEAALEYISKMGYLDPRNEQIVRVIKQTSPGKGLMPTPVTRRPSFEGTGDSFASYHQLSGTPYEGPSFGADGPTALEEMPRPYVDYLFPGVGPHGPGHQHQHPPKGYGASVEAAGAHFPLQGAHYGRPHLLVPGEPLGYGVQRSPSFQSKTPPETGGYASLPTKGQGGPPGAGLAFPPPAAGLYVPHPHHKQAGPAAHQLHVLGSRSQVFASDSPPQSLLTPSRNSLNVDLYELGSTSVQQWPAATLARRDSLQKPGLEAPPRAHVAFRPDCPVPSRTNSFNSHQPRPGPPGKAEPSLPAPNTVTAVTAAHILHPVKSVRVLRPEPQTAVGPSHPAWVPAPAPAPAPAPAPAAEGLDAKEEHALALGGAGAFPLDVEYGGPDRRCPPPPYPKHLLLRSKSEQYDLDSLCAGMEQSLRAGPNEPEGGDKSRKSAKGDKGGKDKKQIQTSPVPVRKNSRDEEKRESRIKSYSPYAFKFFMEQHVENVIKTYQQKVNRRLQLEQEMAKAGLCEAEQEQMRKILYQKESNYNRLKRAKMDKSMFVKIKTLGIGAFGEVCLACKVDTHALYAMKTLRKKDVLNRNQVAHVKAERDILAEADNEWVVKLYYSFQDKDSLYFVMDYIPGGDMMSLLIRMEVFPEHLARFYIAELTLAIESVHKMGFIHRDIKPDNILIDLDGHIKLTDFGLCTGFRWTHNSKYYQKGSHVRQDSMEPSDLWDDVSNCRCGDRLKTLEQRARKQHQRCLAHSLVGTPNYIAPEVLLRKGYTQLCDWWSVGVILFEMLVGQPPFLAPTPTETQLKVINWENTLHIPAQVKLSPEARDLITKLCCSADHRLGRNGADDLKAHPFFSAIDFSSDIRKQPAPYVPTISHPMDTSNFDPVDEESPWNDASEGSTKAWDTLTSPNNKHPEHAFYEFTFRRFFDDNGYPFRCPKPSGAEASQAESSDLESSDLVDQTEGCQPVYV
Sequence of Dual specificity mitogen-activated protein kinase kinase 2 (Homo sapiens) (P36507 whole entry, the tested form may be a part): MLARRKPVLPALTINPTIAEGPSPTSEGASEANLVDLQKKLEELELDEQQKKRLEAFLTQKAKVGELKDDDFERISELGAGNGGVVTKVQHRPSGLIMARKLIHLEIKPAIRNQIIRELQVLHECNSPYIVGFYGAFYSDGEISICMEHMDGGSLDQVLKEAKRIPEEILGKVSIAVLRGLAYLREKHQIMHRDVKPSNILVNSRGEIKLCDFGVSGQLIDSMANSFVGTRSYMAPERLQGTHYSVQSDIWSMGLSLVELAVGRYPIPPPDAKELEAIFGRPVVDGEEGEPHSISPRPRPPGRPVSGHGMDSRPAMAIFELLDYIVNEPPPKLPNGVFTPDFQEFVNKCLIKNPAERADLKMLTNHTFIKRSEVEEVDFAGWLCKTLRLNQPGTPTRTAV
Sequence of Aurora kinase C (Homo sapiens) (Q9UQB9 whole entry, the tested form may be a part): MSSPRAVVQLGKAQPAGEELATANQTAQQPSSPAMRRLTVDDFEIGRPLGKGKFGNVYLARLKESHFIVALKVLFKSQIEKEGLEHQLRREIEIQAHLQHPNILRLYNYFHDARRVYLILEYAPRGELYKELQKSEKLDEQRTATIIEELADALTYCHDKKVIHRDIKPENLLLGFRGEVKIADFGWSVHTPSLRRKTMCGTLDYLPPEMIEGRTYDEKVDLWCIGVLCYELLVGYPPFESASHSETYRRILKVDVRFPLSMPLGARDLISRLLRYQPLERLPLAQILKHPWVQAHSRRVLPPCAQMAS

SMILES | Activity [1] | Activity [2] | Activity [3] | Activity [4] | Activity [5] | Activity [6] | Activity [7] | Activity [8] | Activity [9] | Activity [10] | Activity [11] | Activity [12] | Activity [13] | Activity [14] | Activity [15] | Activity [16] | Activity [17] | Activity [18] | Activity [19] | Activity [20] | further results
C=CC(=O)Nc1ccc(C(=O)Nc2ccc(Nc3ncc4c(n3)N(C)c3ccc(C)cc3C(=O)N4C)cc2)cc1 | 86% | 98% | 73% | 100% | 64% | 100% | 97% | 94% | 87% | 85% | 90% | 49% | 92% | 91% | 96% | 100% | 87% | 100% | 100% | 100% | Activity [21]: 95%; Activity [22]: 99%; Activity [23]: 84%; Activity [24]: 100%; Activity [25]: 98%
CCC(=O)Nc1ccc(C(=O)Nc2ccc(Nc3ncc4c(n3)N(C)c3ccc(C)cc3C(=O)N4C)cc2)cc1 | 72% | 65% | 89% | 92% | 83% | 93% | 65% | 76% | 67% | 93% | 74% | 1.3% | 89% | 94% | 73% | 93% | 80% | 90% | 88% | 99% | Activity [21]: 78%; Activity [22]: 100%; Activity [23]: 85%; Activity [24]: 96%; Activity [25]: 89%
